Measured values pooled from the literature.
Protocols differ between the studies behind these lines.
HTR5A: 5-hydroxytryptamine receptor 5A (HTR5A, Homo sapiens, UniProt P47898)
PI4KA: Phosphatidylinositol 4-kinase alpha (PI4KA, Homo sapiens, UniProt P42356)

| SMILES | target | assay | system | setting | inhibition [%] |
| --- | --- | --- | --- | --- | --- |
| O=C(Oc1nsnc1N1CCC(Cc2ccccc2)CC1)N1CCCCC1 | Monoacylglycerol lipase ABHD6 (ABHD6, Homo sapiens, UniProt Q9BV23) | enzyme activity, inhibitor, fluorescence |  | 1 µM, lysate | 15 |
| CCN(CC)c1ccc(C2Nc3ccc(C(=O)c4ccccc4)cc3NC3=C2C(=O)CC(C)(C)C3)cc1 (stereo not shown) | HTR5A | ligand displacement, radioligand |  | 10 µM | 85 |
| CC(C)CCn1c(SCC(=O)Nc2ccccc2C(F)(F)F)nc2nccnc2c1=O | PI4KA | enzyme activity, inhibitor |  | 10 µM | < 20 |
| O=C1N=C(N2CCCCN2)S/C1=C\c1ccc(F)cc1O | Neurotensin receptor type 1 (NTSR1, Homo sapiens, UniProt P30989) | ligand displacement, radioligand |  | 10 µM | < 10 |
| N#Cc1cc(Cn2c(N3CCCC3)nc3ccccc32)ccc1F | HTR5A | ligand displacement |  | 10 µM | -15 |
| CN1CC(Oc2cnc(C#N)cc2-c2ccn3nc(NC(=O)C4CC4)cc3c2)C1 | Tribbles homolog 2 (TRIB2, Homo sapiens, UniProt Q92519) | enzyme activity, inhibitor |  | 1 µM | 9 |
| CS(=O)(=O)Nc1cccc(-c2csc(NC(=O)CSc3nc4nccnc4c(=O)n3CCc3ccccc3)n2)c1 | PI4KA | enzyme activity, inhibitor |  | 10 µM | 5 |
| CC(C)C[C@H](NC(=O)[C@H](CC(C)C)NC(=O)CNC(=O)[C@H](C)NC(=O)[C@H](C)NC(=O)[C@H](CCCNC(=N)N)NC(=O)CNC(=O)CCCCNC(=O)[C@H](CCCCN)NC(=O)[C@H]1CCCN1C(=O)[C@H](CCCCN)NC(=O)[C@H](CCCCN)NC(=O)[C@H](CCCCN)NC(=O)[C@H](CCCCN)NC(=O)[C@H](Cc1ccc(O)cc1)NC(=O)[C@@H](N)Cc1c[nH]c2ccccc12)C(N)=O | Neuropeptides B/W receptor type 1 (NPBWR1, Homo sapiens, UniProt P48145) | calcium signal, antagonist |  | 10 µM | 95 |
| CCN1CCN(Cc2ccc(NC(=O)c3ccc(C)c(Oc4ccnc5[nH]ccc45)c3)cc2C(F)(F)F)CC1 | PI4KA | target engagement in cells, inhibitor, chemoproteomics | Huh-7 | 10 µM | -10.4 |
| O=C(CSc1nc2nccnc2c(=O)n1CCc1ccccc1)Nc1nccs1 | Atypical kinase COQ8A, mitochondrial (COQ8A, Homo sapiens, UniProt Q8NI60) | enzyme activity, inhibitor |  | 10 µM | 10 |
| CCN1CC(c2ccccc2)c2cc(OC)c(OC)c3c2C1Cc1cc2c(cc1-3)OCO2 (stereo not shown) | HTR5A | ligand displacement, radioligand |  | 10 µM | -12.1 |
| CCCNc1nc2ccccc2n1Cc1ccc(Cl)cc1 | HTR5A | ligand displacement |  | 10 µM | 24.8 |
| Cn1cnc(Br)c1C1=CN(c2ncnc3[nH]cnc23)CCS1 | Mitogen-activated protein kinase kinase kinase 19 (MAP3K19, Homo sapiens, UniProt Q56UN5) | enzyme activity, inhibitor, radiometric |  | 2 µM | 92.8 |
